Here are results for three compounds from ChEMBL document CHEMBL1136911, “6,7-Dihydro-5H-pyrrolo[1,2-a] imidazoles as potent and selective alpha1A adrenoceptor partial agonists” (Bioorg Med Chem Lett, 2009).

A word on the EC50: it is the concentration at which the effect is half-maximal. In general, Ki refers to the dissociation constant of the complex between target and ligand, obtained from inhibition or displacement. The low end stands for a stronger hold on the target, the high end for a looser hold on the target. By Papp is commonly meant a coefficient for how fast a substance crosses the barrier. As a reminder, the logD is lipophilicity at a set pH, counting ionised and neutral species. A lower logD goes with a more hydrophilic compound. In general, Emax refers to the maximal effect, on the per cent scale that the assay sets. The microsomal CLint is a measure of how fast metabolising enzymes remove a compound, apart from limits set by blood flow. As usually defined, the Papp A→B is the apparent permeability from the apical to the basolateral side of a cell layer. As a reminder, the Papp B→A is the apparent permeability from the basolateral to the apical side of a cell layer. Broadly, the inhibition is the relative decrease from the control value, in per cent. Low values mean a weak effect, high ones a strong effect.

Molecules are shown by their SMILES.

The target of series [1] is T1, Alpha-1B adrenergic receptor (Homo sapiens, UniProt P35368).
T1 sequence (P35368 whole entry): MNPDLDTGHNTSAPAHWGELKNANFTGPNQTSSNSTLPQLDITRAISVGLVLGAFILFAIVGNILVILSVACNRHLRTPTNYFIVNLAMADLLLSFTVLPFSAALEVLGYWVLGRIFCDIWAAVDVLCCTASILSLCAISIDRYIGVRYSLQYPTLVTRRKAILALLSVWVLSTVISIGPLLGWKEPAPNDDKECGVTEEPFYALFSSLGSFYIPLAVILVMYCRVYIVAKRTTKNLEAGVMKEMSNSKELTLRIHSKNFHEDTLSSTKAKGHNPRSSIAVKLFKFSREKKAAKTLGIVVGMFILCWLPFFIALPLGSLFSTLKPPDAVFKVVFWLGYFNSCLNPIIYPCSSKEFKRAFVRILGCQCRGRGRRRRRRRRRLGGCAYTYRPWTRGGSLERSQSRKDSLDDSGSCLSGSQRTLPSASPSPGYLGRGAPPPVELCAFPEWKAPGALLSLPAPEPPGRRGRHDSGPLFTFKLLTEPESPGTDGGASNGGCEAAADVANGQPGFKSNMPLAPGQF
The series is described as follows: Agonist activity at human adrenergic Alpha-1B receptor expressed in CHO cells assessed as calcium mobilization by FLIPR. The format is functional, cell-based. The method, boiled down:
(§1)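 Human alpha1B (clone 11) or alpha1D (clone 23) receptor stably expressed in Chinese hamster ovary cells; receptor activation read as Gq-coupled calcium mobilisation with a calcium-sensitive fluorescent dye on FLIPR. Eleven-point concentration-response curves; Emax given as percent of the response to 10 µM phenylephrine. Values are geometric means of at least two experiments.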
Background: Calcium assays in cells follow changes in intracellular calcium, usually with a dye or a luminescent sensor.

Series [2] addresses T2, Alpha-1D adrenergic receptor (Homo sapiens, UniProt P25100).
T2 sequence (P25100 whole entry): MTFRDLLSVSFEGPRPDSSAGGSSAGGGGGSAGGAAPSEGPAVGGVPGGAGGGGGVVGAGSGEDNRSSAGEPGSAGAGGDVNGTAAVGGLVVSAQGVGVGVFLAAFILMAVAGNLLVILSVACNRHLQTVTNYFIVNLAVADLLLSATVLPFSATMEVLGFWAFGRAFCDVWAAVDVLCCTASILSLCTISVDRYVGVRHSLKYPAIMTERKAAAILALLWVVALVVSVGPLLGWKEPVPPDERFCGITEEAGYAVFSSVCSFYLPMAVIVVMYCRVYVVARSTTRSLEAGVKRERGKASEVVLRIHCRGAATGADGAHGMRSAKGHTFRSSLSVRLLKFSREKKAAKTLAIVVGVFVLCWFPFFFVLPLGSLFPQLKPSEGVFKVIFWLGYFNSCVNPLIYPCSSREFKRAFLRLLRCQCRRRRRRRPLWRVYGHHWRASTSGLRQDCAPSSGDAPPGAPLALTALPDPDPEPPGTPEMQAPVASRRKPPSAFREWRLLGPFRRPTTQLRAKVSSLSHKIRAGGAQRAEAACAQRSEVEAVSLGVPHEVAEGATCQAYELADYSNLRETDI
Put plainly: Agonist activity at human adrenergic Alpha-1D receptor expressed in CHO cells assessed as calcium mobilization by FLIPR. Format: functional, cell-based. In outline: as §1

Series [3] has as its target T3, Alpha-2A adrenergic receptor (Homo sapiens, UniProt P08913).
T3 sequence (P08913 whole entry): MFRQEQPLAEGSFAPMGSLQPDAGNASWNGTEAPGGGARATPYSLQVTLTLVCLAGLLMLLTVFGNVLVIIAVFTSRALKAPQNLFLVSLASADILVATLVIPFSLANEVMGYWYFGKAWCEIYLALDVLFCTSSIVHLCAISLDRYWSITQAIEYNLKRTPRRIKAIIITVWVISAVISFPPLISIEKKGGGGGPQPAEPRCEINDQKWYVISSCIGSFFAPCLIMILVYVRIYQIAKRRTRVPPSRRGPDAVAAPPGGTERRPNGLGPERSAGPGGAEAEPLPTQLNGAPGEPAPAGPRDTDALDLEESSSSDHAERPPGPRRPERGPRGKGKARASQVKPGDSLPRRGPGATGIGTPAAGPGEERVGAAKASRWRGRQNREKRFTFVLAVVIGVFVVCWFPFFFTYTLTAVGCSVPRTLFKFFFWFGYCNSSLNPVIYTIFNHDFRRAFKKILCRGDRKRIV
The series is described as follows: Inhibition of adrenergic alpha2A receptor.

In series [4] the test system is MDCK. The series is described as follows: (§2) Apparent permeability from apical to basolateral side of MDCK cells expressing MDR1. The format is ADME, cell-based, Canis lupus familiaris. Particulars: dog, mdck; call rule not given here. The method, boiled down:
(§3)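 MDCK cells expressing P-glycoprotein (mdr-1); transcellular flux measured at 10 µM substrate in the apical-to-basolateral and basolateral-to-apical directions, reported as Papp ×10^-6 cm s^-1.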

In series [5] the test system is MDCK. The series is described as follows: (§4) Apparent permeability from basolateral to apical side of MDCK cells expressing MDR1. The format is ADME, cell-based, Canis lupus familiaris. Particulars: dog, mdck. In outline: as §3
The nature of series [6]: Lipophilicity, log D at pH 7.4. Particulars: buffer.
In series [7] the target is T4, Alpha-1A adrenergic receptor (Homo sapiens, UniProt P35348).
T4 sequence (P35348 whole entry): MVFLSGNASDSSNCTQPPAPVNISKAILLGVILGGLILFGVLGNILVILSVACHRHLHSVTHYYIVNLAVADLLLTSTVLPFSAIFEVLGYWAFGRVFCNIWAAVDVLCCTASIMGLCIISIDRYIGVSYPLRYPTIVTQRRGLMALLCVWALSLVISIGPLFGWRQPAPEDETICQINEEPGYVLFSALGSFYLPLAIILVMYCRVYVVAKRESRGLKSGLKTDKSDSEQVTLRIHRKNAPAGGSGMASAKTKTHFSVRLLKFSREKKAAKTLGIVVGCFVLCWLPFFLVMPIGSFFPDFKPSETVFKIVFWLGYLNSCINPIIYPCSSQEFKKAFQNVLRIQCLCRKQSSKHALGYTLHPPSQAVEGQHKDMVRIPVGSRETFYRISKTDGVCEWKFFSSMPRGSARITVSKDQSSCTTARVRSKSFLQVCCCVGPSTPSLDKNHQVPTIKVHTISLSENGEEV
Put plainly: Agonist activity at human adrenergic alpha1A receptor expressed in CHO cells assessed as calcium mobilization by FLIPR. The format is functional, cell-based.

The target of series [8] is T5, Alpha-1B adrenergic receptor (Homo sapiens) (UniProt P35368).
T5 sequence (whole entry): T1 sequence (P35368 whole entry)
The series is described as follows: Agonist activity at human adrenergic Alpha-1B receptor expressed in CHO cells assessed as calcium mobilization by FLIPR relative to 10 uM phenylephrine. The format is functional, cell-based. The method, boiled down: (§5)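 Human α1B (clone 11) and α1D (clone 23) receptors each expressed in Chinese hamster ovary cells. Gq-coupled receptor activation read as intracellular calcium rise with a calcium-sensitive fluorescent dye on FLIPr. Eleven-point concentration-response curves; Emax expressed as percent of the 10 µM phenylephrine response. Values are geometric means of at least two experiments.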

Series [9] deals with T6, Alpha-1D adrenergic receptor (Homo sapiens) (UniProt P25100).
T6 sequence (whole entry): T2 sequence (P25100 whole entry)
The series is described as follows: Agonist activity at human adrenergic Alpha-1D receptor expressed in CHO cells assessed as calcium mobilization by FLIPR relative to 10 uM phenylephrine. The format is functional, cell-based. In outline:
as §5

The nature of series [10]: Intrinsic clearance in human liver microsomes. The format is ADME, Microsome.
Series [11] in a line: as §2. Particulars: dog, MDCK-MDR1. Format: ADME, cell-based, Canis lupus familiaris. The method, boiled down:
as §3

Series [12] can be described thus: as §4. Particulars: dog, MDCK-MDR1. Format: ADME, cell-based, Canis lupus familiaris. In outline: as §3
For series [13], the target named is Voltage-gated inwardly rectifying potassium channel KCNH2 (Homo sapiens, UniProt Q12809). The series is described as follows: Inhibition of human ERG up to 22 uM.
Sequence of Voltage-gated inwardly rectifying potassium channel KCNH2 (Q12809 whole entry): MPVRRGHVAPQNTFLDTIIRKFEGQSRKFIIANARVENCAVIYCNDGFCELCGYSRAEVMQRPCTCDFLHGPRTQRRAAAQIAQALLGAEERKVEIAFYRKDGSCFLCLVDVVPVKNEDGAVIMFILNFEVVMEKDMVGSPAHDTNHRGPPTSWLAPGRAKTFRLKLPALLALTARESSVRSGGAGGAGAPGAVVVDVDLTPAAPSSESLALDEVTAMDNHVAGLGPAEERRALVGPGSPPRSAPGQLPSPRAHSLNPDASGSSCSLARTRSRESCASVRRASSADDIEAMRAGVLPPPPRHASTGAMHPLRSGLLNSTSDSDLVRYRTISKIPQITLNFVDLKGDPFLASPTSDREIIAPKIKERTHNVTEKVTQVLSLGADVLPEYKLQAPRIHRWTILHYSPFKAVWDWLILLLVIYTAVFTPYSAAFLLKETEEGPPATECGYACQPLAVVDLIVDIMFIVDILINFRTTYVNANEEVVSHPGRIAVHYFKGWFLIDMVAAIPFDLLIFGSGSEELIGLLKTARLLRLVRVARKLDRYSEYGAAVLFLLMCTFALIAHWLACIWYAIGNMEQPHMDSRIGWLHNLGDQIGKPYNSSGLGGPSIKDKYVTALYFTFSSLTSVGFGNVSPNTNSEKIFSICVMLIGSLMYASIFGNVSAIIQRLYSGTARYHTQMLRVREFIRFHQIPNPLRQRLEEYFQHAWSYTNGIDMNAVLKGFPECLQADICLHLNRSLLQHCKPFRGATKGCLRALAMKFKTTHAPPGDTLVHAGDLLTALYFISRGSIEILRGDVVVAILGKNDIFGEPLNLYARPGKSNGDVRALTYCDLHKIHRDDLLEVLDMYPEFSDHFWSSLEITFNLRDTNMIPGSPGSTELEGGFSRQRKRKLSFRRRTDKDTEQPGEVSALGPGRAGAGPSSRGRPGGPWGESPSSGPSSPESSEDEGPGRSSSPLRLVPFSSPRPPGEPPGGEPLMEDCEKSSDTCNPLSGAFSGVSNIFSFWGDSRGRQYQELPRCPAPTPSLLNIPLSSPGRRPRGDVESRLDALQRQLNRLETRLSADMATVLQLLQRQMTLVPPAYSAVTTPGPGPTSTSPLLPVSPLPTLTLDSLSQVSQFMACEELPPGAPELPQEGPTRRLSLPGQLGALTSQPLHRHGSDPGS
Another series deals with T7, CYP1A2 (Homo sapiens, UniProt P05177).
T7 sequence (P05177 whole entry): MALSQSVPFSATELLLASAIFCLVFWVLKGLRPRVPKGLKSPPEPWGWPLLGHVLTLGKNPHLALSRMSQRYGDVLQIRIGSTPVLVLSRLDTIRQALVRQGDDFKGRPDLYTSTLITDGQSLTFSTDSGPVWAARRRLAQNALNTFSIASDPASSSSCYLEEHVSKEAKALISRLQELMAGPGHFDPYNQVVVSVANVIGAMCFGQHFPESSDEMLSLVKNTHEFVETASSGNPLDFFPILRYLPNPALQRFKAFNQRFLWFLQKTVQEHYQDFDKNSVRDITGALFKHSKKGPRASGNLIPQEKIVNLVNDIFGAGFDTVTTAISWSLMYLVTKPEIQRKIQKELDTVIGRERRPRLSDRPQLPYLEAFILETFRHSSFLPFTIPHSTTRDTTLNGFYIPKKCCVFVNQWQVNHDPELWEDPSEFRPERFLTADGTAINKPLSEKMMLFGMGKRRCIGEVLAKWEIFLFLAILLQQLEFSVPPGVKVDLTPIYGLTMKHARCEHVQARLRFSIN
The series is described as follows: Inhibition of CYP1A2 at 3 uM. Format: ADME.

Another series has as its target CYP2C9 (Homo sapiens, UniProt P11712). The series is described as follows: Inhibition of CYP2C9 at 3 uM. Format: ADME.
The target of a further series is CYP2D6 (Homo sapiens, UniProt P10635). Put plainly: Inhibition of CYP2D6 at 3 uM. The format is ADME.
Sequence of CYP2D6 (P10635 whole entry): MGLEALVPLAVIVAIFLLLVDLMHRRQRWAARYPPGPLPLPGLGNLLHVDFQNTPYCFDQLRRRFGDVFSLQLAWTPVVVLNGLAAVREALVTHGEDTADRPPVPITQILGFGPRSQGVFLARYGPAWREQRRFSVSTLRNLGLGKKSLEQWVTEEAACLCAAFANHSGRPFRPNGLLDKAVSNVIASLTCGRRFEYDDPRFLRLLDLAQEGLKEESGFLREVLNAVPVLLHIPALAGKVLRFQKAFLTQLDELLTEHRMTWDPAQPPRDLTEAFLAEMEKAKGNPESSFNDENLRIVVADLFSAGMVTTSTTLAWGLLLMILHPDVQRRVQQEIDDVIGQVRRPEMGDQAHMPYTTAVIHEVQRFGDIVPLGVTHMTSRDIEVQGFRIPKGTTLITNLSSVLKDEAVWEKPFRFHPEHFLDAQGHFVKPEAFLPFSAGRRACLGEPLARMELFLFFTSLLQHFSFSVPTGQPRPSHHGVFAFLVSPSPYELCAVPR
The target of the next series is CYP3A4 (Homo sapiens, UniProt P08684). Put plainly: Inhibition of CYP3A4 at 3 uM. The format is ADME.
Sequence of CYP3A4 (P08684 whole entry): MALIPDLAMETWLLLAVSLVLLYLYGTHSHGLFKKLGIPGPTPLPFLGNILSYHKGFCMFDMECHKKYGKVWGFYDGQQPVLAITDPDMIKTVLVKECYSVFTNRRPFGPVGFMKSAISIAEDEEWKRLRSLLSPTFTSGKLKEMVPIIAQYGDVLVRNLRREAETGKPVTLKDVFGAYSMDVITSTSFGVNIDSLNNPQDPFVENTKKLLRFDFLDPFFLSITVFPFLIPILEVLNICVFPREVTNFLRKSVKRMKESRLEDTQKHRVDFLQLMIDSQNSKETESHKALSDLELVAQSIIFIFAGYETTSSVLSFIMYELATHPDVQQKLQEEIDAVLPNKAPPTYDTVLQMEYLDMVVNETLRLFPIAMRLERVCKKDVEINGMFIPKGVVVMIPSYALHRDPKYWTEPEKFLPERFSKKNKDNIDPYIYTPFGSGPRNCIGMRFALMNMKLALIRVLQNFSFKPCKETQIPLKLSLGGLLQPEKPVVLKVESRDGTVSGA

Sequence of CYP2C9 (P11712 whole entry): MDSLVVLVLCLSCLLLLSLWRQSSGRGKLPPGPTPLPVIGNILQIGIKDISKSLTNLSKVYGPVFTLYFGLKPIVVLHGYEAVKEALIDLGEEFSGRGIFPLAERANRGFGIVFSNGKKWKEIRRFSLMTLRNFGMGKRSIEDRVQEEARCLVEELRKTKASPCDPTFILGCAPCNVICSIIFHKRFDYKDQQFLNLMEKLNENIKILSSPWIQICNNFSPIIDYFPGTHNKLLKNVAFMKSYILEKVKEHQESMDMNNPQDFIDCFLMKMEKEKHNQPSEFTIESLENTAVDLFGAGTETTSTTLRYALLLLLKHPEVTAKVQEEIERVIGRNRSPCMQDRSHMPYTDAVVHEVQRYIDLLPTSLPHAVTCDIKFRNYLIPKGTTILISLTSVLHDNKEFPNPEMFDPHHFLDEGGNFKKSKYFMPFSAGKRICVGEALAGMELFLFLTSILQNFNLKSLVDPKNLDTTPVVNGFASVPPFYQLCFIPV

Turning to `COCc1c(Cl)ccc2c1CC[C@H]2c1ncc[nH]1`, the EC50 in series [1] is above 10000 nM; in series [2], above 7000 nM. The Ki in series [3] was above 1700 nM. For the same compound, the Papp in the series with MDCK [4] was 40 ×10⁻⁶ cm/s; in the series on MDCK [5], 36 ×10⁻⁶ cm/s. The compound also gave a logD in series [6] of 2.6.

For `c1cncc(-c2ccccc2[C@@H]2Cc3nccn3C2)c1`, the EC50 in series [7] was 1 nM; in [1], 760 nM; in [2], 119 nM. Further, the Emax came to 54% in series [8] and 71% in series [9]. This compound displayed a Ki in [3] of 991 nM. This compound also returned a microsomal CLint in series [10] of 8 µL/min/mg. In series [11], the Papp A→B worked out at 44 ×10⁻⁶ cm/s. In series [12], the Papp B→A was 47 ×10⁻⁶ cm/s. The compound further returned a logD in series [6] of 2.1.

Take `Fc1ccc(-c2cncnc2)c(C2Cc3nccn3C2)c1` (centres undefined): the results for the EC50 in [7], in [1] and in series [2] were 1 nM, above 10000 nM and above 2600 nM, respectively. In [3], this compound came in with a Ki above 2780 nM. In addition, the microsomal CLint in [10] was below 8 µL/min/mg. In [11], the Papp A→B stood at 34 ×10⁻⁶ cm/s. The Papp B→A in series [12] worked out at 39 ×10⁻⁶ cm/s. Further, the logD in series [6] is 1.3. Moreover, the “inhibition (INH)” value in series [13] is “Not Active”. The inhibition at 3 µM on CYP1A2, at CYP2C9, against CYP2D6 and at CYP3A4 was below 10% each time.
